Assay results taken from ChEMBL document CHEMBL1122222, “Synthesis and biological activities of the Z isomers of carbapenem antibiotics” (J Med Chem, 1983).
In brackets after ≈: the same amount, converted by molar mass.

How the values were obtained:
Mus musculus [1] = assay: In vivo protective effect in mice infected with Proteus vulgaris GN4815 at (dose mg/kg) administered sc; format: functional
[2] = In vitro potentiation activity was tested after adding a concentration of […] into the agar plate of ampicillin; show synergistic effect; format: functional
Beta-lactamase [3] = target: Beta-lactamase (Staphylococcus aureus, UniProt P00807); assay: Beta-lactamase inhibitory activity against penicillinase of Staphylococcus aureus 1840; conditions: read-out: I50 (converted)
Beta-lactamase (Staphylococcus aureus, UniProt P00807), sequence (P00807 whole entry): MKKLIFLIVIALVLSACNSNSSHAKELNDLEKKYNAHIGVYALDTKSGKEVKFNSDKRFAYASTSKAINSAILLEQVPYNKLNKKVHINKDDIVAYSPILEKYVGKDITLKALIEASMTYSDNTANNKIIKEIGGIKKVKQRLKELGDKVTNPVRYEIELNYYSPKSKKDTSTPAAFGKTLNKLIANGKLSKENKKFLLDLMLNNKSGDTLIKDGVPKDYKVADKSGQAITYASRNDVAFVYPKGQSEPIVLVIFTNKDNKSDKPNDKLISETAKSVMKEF

Klebsiella pneumoniae [4] = assay: Inhibition of growth of Klebsiella pneumoniae DT; format: functional; conditions: Klebsiella pneumoniae; read-out: MIC
Procedure, shortened: (§1)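 Agar dilution MIC on Trypticase soy agar; inoculum one loopful of bacterial suspension at 10⁸ cfu/mL.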

Proteus mirabilis = assay: Inhibition of growth of Proteus mirabilis IFO 3849; format: functional; conditions: Proteus mirabilis, IFO 3849; read-out: MIC; procedure, shortened: as §1
Escherichia coli [5] = assay: MIC against Escherichia coli O-111; format: functional; conditions: Escherichia coli; read-out: MIC; procedure, shortened: as §1
Mus musculus [6] = assay: In vivo synergistic protective effect with cefotiam in mice infected with Proteus vulgaris GN4815 at 1 mg/kg dose given sc; format: functional; conditions: route subcutaneous
Beta-lactamase [7] = target: Beta-lactamase (Proteus vulgaris, UniProt P52664); assay: Beta-lactamase inhibitory activity against cephalosporinase of Proteus vulgaris GN4413; conditions: read-out: I50 (converted)
Beta-lactamase (Proteus vulgaris, UniProt P52664), sequence (P52664 whole entry, looked up): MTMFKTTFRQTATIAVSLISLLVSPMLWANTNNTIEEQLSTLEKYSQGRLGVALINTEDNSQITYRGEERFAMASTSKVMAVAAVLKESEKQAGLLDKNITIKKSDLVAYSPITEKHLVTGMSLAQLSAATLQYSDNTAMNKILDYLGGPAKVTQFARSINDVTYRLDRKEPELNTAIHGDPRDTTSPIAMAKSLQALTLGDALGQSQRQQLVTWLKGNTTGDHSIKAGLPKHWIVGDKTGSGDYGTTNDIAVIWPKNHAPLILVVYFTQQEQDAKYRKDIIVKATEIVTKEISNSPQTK

Pseudomonas aeruginosa = assay: Inhibition of growth of Pseudomonas aeruginosa IFO 3455; format: functional; conditions: Pseudomonas aeruginosa, IFO 3455; read-out: MIC; procedure, shortened: as §1
Serratia marcescens = assay: Inhibition of growth of Serratia marcescens IFO 12648; format: functional; conditions: Serratia marcescens, IFO 12648; read-out: MIC; procedure, shortened: as §1
[8] = target: Beta-lactamase (Staphylococcus aureus) (UniProt P00807)
Beta-lactamase (Staphylococcus aureus), sequence (P00807 whole entry): as the sequence (P00807 whole entry) above

Citrobacter freundii = assay: Inhibition of growth of Citrobacter freundii IFO 12681; format: functional; conditions: Citrobacter freundii, IFO 12681; read-out: MIC; procedure, shortened: as §1
Morganella morganii = assay: Inhibition of growth of Proteus morganii IFO 3168; format: functional; conditions: Morganella morganii, IFO 3168; read-out: MIC; procedure, shortened: as §1
Enterobacter cloacae = assay: Inhibition of growth of Enterobacter cloacae IFO 12937; format: functional; conditions: Enterobacter cloacae, IFO 12937; read-out: MIC; procedure, shortened: as §1
Mus musculus [9] = assay: In vivo synergistic protective effect with cefotiam in mice infected with Proteus vulgaris GN4815 at 100 mg/kg dose given sc; format: functional; conditions: route subcutaneous
[10] = tested on: Acinetobacter calcoaceticus; assay: Inhibition of growth of Acinetobacter calcoaceticus. IFO 13006; format: functional, acinetobacter calcoacet; conditions: Acinetobacter calcoaceticus, IFO 13006; read-out: MIC; procedure, shortened: as §1
Mus musculus [11] = organism: Mus musculus; assay: Half life in mouse kidney homogenates; format: ADME
Procedure, shortened: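 Carbapenem at 50 µg/mL incubated in 10% mouse kidney homogenate at 30 °C; residual antibiotic measured at intervals by its β-lactamase-inhibiting activity.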

[12] = target: T1, Beta-lactamase (Proteus mirabilis) (UniProt P30897); conditions: Proteus vulgaris
T1 sequence (whole entry): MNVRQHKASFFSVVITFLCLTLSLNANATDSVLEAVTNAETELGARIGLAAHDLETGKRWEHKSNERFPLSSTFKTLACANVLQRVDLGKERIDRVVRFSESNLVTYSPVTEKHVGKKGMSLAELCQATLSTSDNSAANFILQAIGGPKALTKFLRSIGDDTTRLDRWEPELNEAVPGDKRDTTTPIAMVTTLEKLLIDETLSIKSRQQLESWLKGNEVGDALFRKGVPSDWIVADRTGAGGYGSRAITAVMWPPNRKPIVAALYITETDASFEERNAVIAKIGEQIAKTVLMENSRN

Proteus vulgaris = assay: Inhibition of growth of Proteus vulgaris IFO 3988; format: functional; conditions: Proteus vulgaris, IFO 3988; read-out: MIC; procedure, shortened: as §1
Klebsiella pneumoniae [13] = assay: Beta-lactamase inhibitory activity against penicillinase of Klebsiella pneumoniae. TN1698
Mus musculus [14] = assay: Effective does against ip infected Escherichia coli O-111 […] when administered sc; format: functional; conditions: Mus musculus; read-out: ED50
Procedure, shortened: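 Slc:ICR mice; ED50 calculated by the Reed–Muench method from survival recorded 5 days after infection.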

[15] = In vitro potentiation activity was tested after adding a concentration of […] into the agar plate of ampicillin or cefotiam; show synergistic effect; format: functional
Escherichia coli [16] = assay: Inhibition of growth of Escherichia coli T-7; format: functional; conditions: Escherichia coli; read-out: MIC; procedure, shortened: as §1
Staphylococcus aureus = assay: Inhibition of growth of Staphylococcus aureus 308 A-1; format: functional; conditions: Staphylococcus aureus; read-out: MIC; procedure, shortened: as §1
[17] = target: Beta-lactamase (Serratia marcescens) (UniProt P18539)
Beta-lactamase (Serratia marcescens), sequence (P18539 whole entry): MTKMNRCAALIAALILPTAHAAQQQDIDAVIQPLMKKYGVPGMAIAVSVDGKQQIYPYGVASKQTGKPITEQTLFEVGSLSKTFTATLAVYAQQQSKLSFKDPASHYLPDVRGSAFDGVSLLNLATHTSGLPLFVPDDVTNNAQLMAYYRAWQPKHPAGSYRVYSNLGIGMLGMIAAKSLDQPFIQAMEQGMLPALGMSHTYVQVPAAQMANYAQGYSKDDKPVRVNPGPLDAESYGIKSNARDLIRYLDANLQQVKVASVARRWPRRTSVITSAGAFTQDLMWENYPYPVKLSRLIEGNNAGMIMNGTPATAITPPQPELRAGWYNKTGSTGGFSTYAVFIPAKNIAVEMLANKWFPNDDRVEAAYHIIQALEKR

Mus musculus [18] = assay: In vivo synergistic protective effect with cefotiam in mice infected with Proteus vulgaris GN4815 at 10 mg/kg dose given sc; format: functional; conditions: route subcutaneous
Beta-lactamase [19] = target: Beta-lactamase (Serratia marcescens, UniProt P18539); assay: Beta-lactamase inhibitory activity against cephalosporinase of Serratia marcescens. TN81; conditions: read-out: I50 (converted)
Beta-lactamase (Serratia marcescens, UniProt P18539), sequence (P18539 whole entry): as above

[20] = target: T1, Beta-lactamase (Proteus mirabilis); conditions: Proteus vulgaris; remark: listed apart in the source
[21] = target: Beta-lactamase (Serratia marcescens) (UniProt P18539); remark: listed apart in the source
[22] = target: Beta-lactamase (Staphylococcus aureus) (UniProt P00807); remark: listed apart in the source

## CN(C)CCn1nnnc1SCC1=C(C(=O)O)N2C(=O)[C@@H](NC(=O)Cc3csc(N)n3)[C@H]2SC1 [CEFOTIAM]
Mus musculus [1]
  ED50: 35.5 mg/kg

## CC(=O)N/C=C/[S+]([O-])C1=C(C(=O)O)N2C(=O)[C@@H](C(C)(C)O)[C@H]2C1 (stereo in doubt; 20)
[2]
  Activity: synergistic effect

## CC(=O)N/C=C/[S+]([O-])C1=C(C(=O)[O-])N2C(=O)[C@@H](C(C)(C)OS(=O)(=O)[O-])[C@H]2C1.[Na+].[Na+] (stereo partly drawn)
Beta-lactamase [3]
  IC50: 450 nM
Klebsiella pneumoniae [4]
  MIC: 12.5 mg/L
Proteus mirabilis
  MIC: 50 mg/L
Escherichia coli [5]
  MIC: 6.25 mg/L
Mus musculus [6]
  ED50 at 1 mg/kg: 12.5 mg/kg
Beta-lactamase [7]
  IC50: 0.793 nM
Pseudomonas aeruginosa
  MIC: > 100 mg/L
Serratia marcescens
  MIC: 12.5 mg/L
[8]
  MIC: 12.5 mg/L
Citrobacter freundii
  MIC: 12.5 mg/L
Morganella morganii
  MIC: 50 mg/L
Enterobacter cloacae
  MIC: 25 mg/L
Mus musculus [9]
  ED50 at 100 mg/kg: 3.86 mg/kg
[10]
  MIC: 25 mg/L
Mus musculus [11]
  T1/2: 22 min
[12]
  MIC: 1.56 mg/L
Proteus vulgaris
  MIC: 50 mg/L
Klebsiella pneumoniae [13]
  MIC: 6.25 mg/L
Mus musculus [14]
  ED50: > 100 mg/kg
[15]
  Activity: synergistic effect
Escherichia coli [16]
  MIC: 12.5 mg/L
Staphylococcus aureus
  MIC: 12.5 mg/L
[17]
  MIC: 6.25 mg/L
Mus musculus [18]
  ED50 at 10 mg/kg: 8.87 mg/kg
Beta-lactamase [19]
  IC50: 118 nM

## CC(=O)N/C=C\[S+]([O-])C1=C(C(=O)O)N2C(=O)[C@@H](C(C)OS(=O)(=O)O)[C@H]2C1 (stereo partly drawn)
Beta-lactamase [3]
  IC50: 7.52 nM
[20]
  MIC: 50 mg/L (≈ 122 µM)
[21]
  MIC: 25 mg/L (≈ 61.2 µM)
Beta-lactamase [7]
  IC50: 0.354 nM
[22]
  MIC: 50 mg/L (≈ 122 µM)
Beta-lactamase [19]
  IC50: 0.752 nM
